# ChEMBL document CHEMBL3351797, “Synthesis, in vitro and in silico studies of a PPARγ and GLUT-4 modulator with hypoglycemic effect” (2014)
# Active and inactive are the calls of the source. The rule behind the calls is not given here.
# Columns and labels:
# Rattus norvegicus [1] = experiment: Antidiabetic activity in streptozotocin-nicotinamide-induced NIDDM Wistar rat model assessed as reduction in blood glucose level at 5 mg/kg administered intragastrically measured at 5 hrs post dose relative to control; assay type: functional; design: scale not given: the % may be the effect or the level left; settings: route intragastric
# How it was run: (§1)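 Streptozotocin–nicotinamide-induced diabetic rats received one intragastric dose (test agent 50 mg/Kg; glibenclamide 5 mg/Kg as hypoglycemic control). Blood glucose was sampled at 0, 1, 3, 5 and 7 h after dosing. Change was expressed as percentage variation of glycemia from zero hour, negative meaning a decrease. Values are mean ± SEM (n = 6), compared with a control group.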
# Rattus norvegicus [2] = experiment: Antidiabetic activity in streptozotocin-nicotinamide-induced NIDDM Wistar rat model assessed as reduction in blood glucose level at 5 mg/kg administered intragastrically measured at 7 hrs post dose relative to control; assay type: functional; design: scale not given: the % may be the effect or the level left; settings: route intragastric; how it was run: as §1
# Rattus norvegicus [3] = experiment: Antidiabetic activity in streptozotocin-nicotinamide-induced NIDDM Wistar rat model assessed as reduction in blood glucose level at 5 mg/kg administered intragastrically measured at 1 hr post dose relative to control; assay type: functional; design: scale not given: the % may be the effect or the level left; settings: route intragastric; how it was run: as §1
# Rattus norvegicus [4] = experiment: Antidiabetic activity in streptozotocin-nicotinamide-induced NIDDM Wistar rat model assessed as reduction in blood glucose level at 5 mg/kg administered intragastrically measured at 3 hrs post dose relative to control; assay type: functional; design: scale not given: the % may be the effect or the level left; settings: route intragastric; how it was run: as §1
# Rattus norvegicus [5] = experiment: Antidiabetic activity in streptozotocin-nicotinamide-induced NIDDM Wistar rat model assessed as reduction in blood glucose level at 50 mg/kg administered intragastrically measured at 5 hrs post dose relative to control; assay type: functional; design: scale not given: the % may be the effect or the level left; settings: route intragastric; how it was run: as §1
# 3T3-L1 [6] = experiment: Increase in PPARgamma mRNA expression mouse 3T3L1 cells at 10 uM after 24 hrs by SYBR Green-based expression analysis relative to control; assay type: functional
# 3T3-L1 [7] = experiment: Increase in Glut-4 mRNA expression mouse 3T3L1 cells at 10 uM after 24 hrs by SYBR Green-based expression analysis relative to control; assay type: functional
# 3T3-L1 [8] = experiment: Increase in PPARalpha mRNA expression mouse 3T3L1 cells at 10 uM after 24 hrs by SYBR Green-based expression analysis relative to control; assay type: functional, cell-based
# Rattus norvegicus [9] = experiment: Antidiabetic activity in streptozotocin-nicotinamide-induced NIDDM Wistar rat model assessed as reduction in blood glucose level at 50 mg/kg administered intragastrically measured at 3 hrs post dose relative to control; assay type: functional; design: scale not given: the % may be the effect or the level left; settings: route intragastric; how it was run: as §1
# Rattus norvegicus [10] = experiment: Antidiabetic activity in streptozotocin-nicotinamide-induced NIDDM Wistar rat model assessed as reduction in blood glucose level at 50 mg/kg administered intragastrically measured at 1 hr post dose relative to control; assay type: functional; design: scale not given: the % may be the effect or the level left; settings: route intragastric; how it was run: as §1
# Rattus norvegicus [11] = experiment: Antidiabetic activity in streptozotocin-nicotinamide-induced NIDDM Wistar rat model assessed as reduction in blood glucose level at 50 mg/kg administered intragastrically measured at 7 hrs post dose relative to control; assay type: functional; design: scale not given: the % may be the effect or the level left; settings: route intragastric; how it was run: as §1
SMILES,Activity (Rattus norvegicus [1]) [%],Activity (Rattus norvegicus [2]) [%],Activity (Rattus norvegicus [3]) [%],Activity (Rattus norvegicus [4]) [%],Activity (Rattus norvegicus [5]) [%],fold change (FC) (3T3-L1 [6]),fold change (FC) (3T3-L1 [7]),Activity (3T3-L1 [8]),Activity (Rattus norvegicus [9]) [%],Activity (Rattus norvegicus [10]) [%],Activity (Rattus norvegicus [11]) [%]
COc1ccc(Cl)cc1C(=O)NCCc1ccc(S(=O)(=O)NC(=O)NC2CCCCC2)cc1 [GLYBURIDE],37.5,43.6,20.5,36.3,,,,,,,
CCOC(=O)COc1ccc(NC(=O)COc2ccc(/C=C3\SC(=O)NC3=O)cc2)cc1,,,,,36.7,2,2,inactive,20.5,4.4,31
O=C(O)COc1ccc(NC(=O)COc2ccc(/C=C3\SC(=O)NC3=O)cc2)cc1,,,,,,2,2,inactive,,,
